The target of data set [1] is Cruzipain (Trypanosoma cruzi) (UniProt P25779). The data set can be described thus: Competitive inhibition of Trypanosoma cruzi Cruzain using Z-FR-AMC as substrate at 100 uM preincubated for 10 mins followed by substrate addition measured every 12 secs for 5 mins by fluorescence assay relative to control.
In data set [2] the test system is Trypanosoma cruzi. Put plainly: Antiparasitic activity against bloodstream trypomastigote stage of Trypanosoma cruzi Y assessed as parasite viability after 24 hrs by Neubauer chamber analysis. It counts as functional, organism-based. In outline:
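Y strain bloodstream trypomastigotes were harvested from infected LLC-MK2 cell supernatants. They were exposed to compounds at five concentrations for 24 h at 37 °C, 5% CO₂. Viable parasites were counted in a Neubauer chamber by motility. Inhibition was calculated relative to untreated cultures, and IC50 was derived by non-linear regression.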

The nature of data set [3]: Selectivity index, ratio of CC50 for mouse J774 cells to IC50 for bloodstream trypomastigote stage of Trypanosoma cruzi Y.
Data set [4] is described as follows: Cytotoxicity against mouse J774 cells assessed as cell viability after 72 hrs by Alamar Blue assay. The data set is classed as cell-based. In outline: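 J774 macrophages were plated at 5 × 10⁴ cells/mL in RPMI + 10% FBS with gentamycin and grown 24 h at 37 °C, 5% CO₂. Compounds in DMSO (final <1%) were added at six concentrations (0.41–100 µM) in triplicate for 72 h. Viability was read by AlamarBlue at 570/600 nm after 6 h. CC50 came from three independent experiments, with gentian violet as positive control.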
(In general: The colour change of resazurin is a common sign of viable cells or microbes.)

In data set [5] the test system is Trypanosoma cruzi. Put plainly: Potency index, ratio of benznidazole IC50 to compound IC50 for bloodstream trypomastigote stage of Trypanosoma cruzi Y. It counts as functional.
The test system of data set [6] is Trypanosoma cruzi. Put plainly: Antiparasitic activity against amastigote stage of Trypanosoma cruzi Y in BALB/c mouse macrophages assessed as decrease in number of infected cells at 50 uM incubated for 6 hrs by Giemsa staining-based optical microscopic analysis. It counts as functional, organism-based. In outline:
(§1)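 Thioglycolate-elicited peritoneal macrophages from BALB/c mice, 2 × 10⁵ cells/well on coverslips in RPMI + 10% FBS for 24 h, then infected with Y strain trypomastigotes (10 per macrophage) for 2 h. Free parasites washed off. Compounds added at 50 µM for 6 h, medium replaced, 3 days further culture. Methanol fixation, Giemsa staining, 100 cells counted per slide. Triplicate, two independent experiments.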

Data set [7] has as its system Trypanosoma cruzi. Put plainly: Potency index, ratio of benznidazole IC50 to compound IC50 for amastigote stage of Trypanosoma cruzi Y in BALB/c mouse macrophages. The data set is classed as functional.
Data set [8] concerns Trypanosoma cruzi. The data set can be described thus: Antiparasitic activity against amastigote stage of Trypanosoma cruzi Y in BALB/c mouse macrophages assessed as decrease in number of intracellular amastigotes incubated for 6 hrs by Giemsa staining-based optical microscopic analysis. It counts as functional, organism-based. In outline: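 Peritoneal BALB/c macrophages (thioglycolate-elicited) were infected with Y strain trypomastigotes at 10:1 for 2 h and washed. Compounds at five concentrations (1–50 µM) were applied for 6 h, followed by fresh medium and 3 days of culture. Amastigotes per 100 macrophages were counted after Giemsa staining.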

Data set [9] concerns Trypanosoma cruzi. The data set can be described thus: Antiparasitic activity against amastigote stage of Trypanosoma cruzi Y in BALB/c mouse macrophages assessed as decrease in number of intracellular amastigotes at 50 uM incubated for 6 hrs by Giemsa staining-based optical microscopic analysis. The data set is classed as functional, organism-based. In outline:
as §1

Data set [10] deals with Trypanosoma cruzi. The data set can be described thus: Antiparasitic activity against bloodstream trypomastigote stage of Trypanosoma cruzi Y infected in BALB/c mouse assessed as reduction of parasitemia at 100 mg/kg, po qd administered for 5 days measured on day 10 post infection relative to vehicle-treated control. It counts as functional. Details: scale not given: the % may be the effect or the level left. In outline:
(§2)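 Female BALB/c mice (6 per group, randomized) were infected with 10⁴ Y strain trypomastigotes. They were dosed orally at 100 mg/kg once daily for 5 days starting day 5 post-infection. Parasitemia was counted as trypomastigotes in fresh blood. Reduction = (vehicle mean − treated mean)/vehicle mean × 100%.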

The test system of data set [11] is Trypanosoma cruzi. Put plainly: Antiparasitic activity against bloodstream trypomastigote stage of Trypanosoma cruzi Y infected in BALB/c mouse assessed as reduction of parasitemia at 100 mg/kg, po qd administered for 5 days measured on day 12 post infection relative to vehicle-treated control. Further details: scale not given: the % may be the effect or the level left. The data set is classed as functional. In outline:
as §2

Another data set relates to Mus musculus. The data set can be described thus: Toxicity in BALB/c mouse infected with bloodstream trypomastigote stage of Trypanosoma cruzi Y assessed as body weight loss at 100 mg/kg, po qd administered for 5 days. The conditions noted are these: in vivo, 120 h. It counts as organism-based.
Data set [12] deals with Trypanosoma cruzi. The data set can be described thus: Antiparasitic activity against bloodstream trypomastigote stage of Trypanosoma cruzi Y infected in BALB/c mouse assessed as increase in survival rate by measuring mortality at 100 mg/kg, po qd administered for 5 days measured until 30 days. It counts as functional, organism-based. In outline: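 Female BALB/c mice (6 per group) were infected with 10⁴ Y strain trypomastigotes. From day 5 post-infection they received 100 mg/kg orally once daily for 5 days. Controls were vehicle (untreated infected) and benznidazole 100 mg/kg. Survival was followed for 30 days after infection in one experiment.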

In the next data set the test system is Leishmania. Put plainly: Antiparasitic activity against Leishmania. It counts as functional.
Data set [13] relates to Trypanosoma cruzi. Put plainly: Antichagasic activity against Trypanosoma cruzi. It counts as functional.

Activity calls are given as the source filed them. The rule behind the calls is not given here. A value given as a limit tells only on which side of the number the result lay.

A word on the inhibition: it is the drop in the measured response relative to a control, in per cent. The IC50 is the midpoint of a concentration-inhibition curve. For orientation: CC50 means the concentration giving 50% cytotoxicity.

Cruzipain (Trypanosoma cruzi), sequence (P25779 123-467 limits assumed): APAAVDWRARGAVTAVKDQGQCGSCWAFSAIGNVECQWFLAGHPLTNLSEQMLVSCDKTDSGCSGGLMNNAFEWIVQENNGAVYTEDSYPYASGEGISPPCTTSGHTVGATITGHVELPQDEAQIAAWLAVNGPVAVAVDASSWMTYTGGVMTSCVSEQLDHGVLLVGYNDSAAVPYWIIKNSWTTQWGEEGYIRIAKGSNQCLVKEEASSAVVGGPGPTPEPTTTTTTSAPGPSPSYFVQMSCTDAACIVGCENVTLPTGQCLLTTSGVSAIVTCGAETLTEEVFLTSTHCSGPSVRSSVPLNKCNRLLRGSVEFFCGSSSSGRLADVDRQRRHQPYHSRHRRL

`C/C(=N\N=C1/NC(=O)C(C)S1)c1ccc(Cl)c(Cl)c1` (centres undefined) showed an inhibition in [1] of 49%. Further, the IC50 in the data set on Trypanosoma cruzi [2] came to 49.5 µM. Besides, in data set [3], the “Ratio CC50/IC50” value is given as above 2. Also, the CC50 at 72 h in data set [4] was above 100 µM.

In data set [1], `C/C(=N\N=C(\N)S)c1ccc(Cl)c(Cl)c1` registered an inhibition of 85%. Further, in the data set with Trypanosoma cruzi [2], the IC50 turned out to be 7.1 µM. The “Ratio CC50/IC50” value in data set [3] was found to be 1.7. Besides, in [4], the cytotoxic concentration (CC50) at 72 h turned out to be 13.4 µM.

Consider `CN(C)c1ccc(C(=C2C=CC(=[N+](C)C)C=C2)c2ccc(N(C)C)cc2)cc1` [GENTIAN VIOLET], for which, in data set [4], the CC50 at 72 h was determined as 0.45 µM.

For `C/C(=N\N=C1/NC(=O)C(c2ccccc2)S1)c1ccc(Cl)c(Cl)c1` (centres undefined), in data set [1], the inhibition turned out to be 61%. In the data set with Trypanosoma cruzi [2], the IC50 was above 50 µM. Further, the CC50 at 72 h in data set [4] turned out to be 96.9 µM.

Take `C/C(=N\N=C1/NC(=O)CS1)c1ccc(Cl)c(Cl)c1`: in data set [1], the inhibition was 54%. Also, the IC50 in the data set on Trypanosoma cruzi [2] is above 50 µM. Also, the CC50 at 72 h in data set [4] amounted to 76.5 µM.

Turning to `C/C(=N\N=C1\SC(C)C(=O)N1C)c1ccc(Cl)c(Cl)c1` (centres undefined), the inhibition in data set [1] worked out at 32%. Besides, the half-inhibitory concentration (IC50) in the data set on Trypanosoma cruzi [2] is above 50 µM. Moreover, the CC50 at 72 h in [4] is above 100 µM.

On to `C/C(=N\NC(=S)Nc1ccccc1)c1ccc(Cl)c(Cl)c1`, for which, in data set [1], the inhibition came out at 0%. The IC50 in the data set with Trypanosoma cruzi [2] was above 50 µM. For the same molecule, the CC50 at 72 h in data set [4] was above 100 µM.

For the molecule `CCC1S/C(=N/N=C(\C)c2ccc(Cl)c(Cl)c2)N(c2ccccc2)C1=O` (centres undefined), the entries for the “Ratio IC50” value with Trypanosoma cruzi [5] and in the data set with Trypanosoma cruzi [7] were 3 and 4, respectively. Besides, the result in the data set on Trypanosoma cruzi [6] and with Trypanosoma cruzi [9] was Active. For the same molecule, the inhibition in data set [1] came out at 24%. In addition, the concentration for half-maximal inhibition (IC50) came to 3.2 µM in the data set with Trypanosoma cruzi [8] and 2.9 µM with Trypanosoma cruzi [2]. For the same molecule, the “Ratio CC50/IC50” value in [3] was determined as 8. Besides, the half-maximal cytotoxic concentration (CC50) at 72 h in data set [4] came to 23.3 µM.

Molecule `CCC1S/C(=N/N=C(\C)c2ccc(Cl)c(Cl)c2)N(C)C1=O` (centres undefined) yielded an inhibition in [1] of 20%. In addition, the half-maximal inhibitory concentration (IC50) with Trypanosoma cruzi [2] came out at 48.5 µM. The “Ratio CC50/IC50” value in [3] was above 2. The CC50 at 72 h in data set [4] is above 100 µM.

On to `C/C(=N\N=C1\SC(C(C)C)C(=O)N1c1ccccc1)c1ccc(Cl)c(Cl)c1` (centres undefined), for which the “Ratio IC50” value in the data set on Trypanosoma cruzi [5] was determined as 6; in the data set on Trypanosoma cruzi [7], 4. In addition, the outcome with Trypanosoma cruzi [6], with Trypanosoma cruzi [12] and with Trypanosoma cruzi [9] was Active. Further, the Activity is reported as 86.7% with Trypanosoma cruzi [10], 97.1% in the data set on Trypanosoma cruzi [11] and “Non-toxic” with Mus musculus. In data set [1], this molecule gave an inhibition of 23%. The IC50 in the data set on Trypanosoma cruzi [8] is 3.1 µM; in the data set with Trypanosoma cruzi [2], 1.7 µM. The “Ratio CC50/IC50” value in [3] is reported as above 58. For the same molecule, the CC50 at 72 h in data set [4] was above 100 µM.

In turn, `C/C(=N\N=C1\SCC(=O)N1c1ccccc1)c1ccc(Cl)c(Cl)c1` showed an inhibition in [1] of 43%. Also, the IC50 with Trypanosoma cruzi [2] is above 50 µM. Further, the CC50 at 72 h in data set [4] was above 100 µM.

Molecule `CNC(=S)N/N=C(\C)c1ccc(Cl)c(Cl)c1` came in with an inhibition in [1] of 28%. Further, the IC50 in the data set on Trypanosoma cruzi [2] was 11.2 µM. The CC50 at 72 h in [4] is above 100 µM.

With `C/C(=N\N=C1\SC(C)C(=O)N1c1ccccc1)c1ccc(Cl)c(Cl)c1` (centres undefined), the “Ratio IC50” value in the data set on Trypanosoma cruzi [5] and in the data set with Trypanosoma cruzi [7] was 2 each time. Moreover, the outcome with Trypanosoma cruzi [6] and in the data set on Trypanosoma cruzi [9] was Active. In data set [1], this molecule registered an inhibition of 43%. Moreover, the values for the IC50 in the data set with Trypanosoma cruzi [8] and with Trypanosoma cruzi [2] were 5.9 µM and 4.2 µM, respectively. In addition, the “Ratio CC50/IC50” value in data set [3] was 6. Also, the CC50 at 72 h in data set [4] worked out at 26.1 µM.

The molecule `C/C(=N\N=C1/NC(=O)C(C(C)C)S1)c1ccc(Cl)c(Cl)c1` (centres undefined) showed an inhibition in data set [1] of 49%. The IC50 with Trypanosoma cruzi [2] turned out to be 16.9 µM. In addition, the “Ratio CC50/IC50” value in data set [3] is given as above 5.9. In data set [4], the CC50 at 72 h was above 100 µM.

`C/C(=N\N=C1\SC(c2ccccc2)C(=O)N1c1ccccc1)c1ccc(Cl)c(Cl)c1` (centres undefined): the inhibition in [1] amounted to 27%. For the same molecule, the half-inhibitory concentration (IC50) in the data set on Trypanosoma cruzi [2] is 17.7 µM. Also, the “Ratio CC50/IC50” value in data set [3] was determined as 1.5. The cytotoxic concentration (CC50) at 72 h in data set [4] is 27.1 µM.

`C/C(=N\N=C1\SC(c2ccccc2)C(=O)N1C)c1ccc(Cl)c(Cl)c1` (centres undefined): the inhibition in [1] was found to be 29%. Besides, the half-maximal inhibitory concentration (IC50) with Trypanosoma cruzi [2] is 41.5 µM. Moreover, the cytotoxic concentration (CC50) at 72 h in data set [4] came out at 97.6 µM.

For `O=C(Cn1ccnc1[N+](=O)[O-])NCc1ccccc1` [BENZNIDAZOLE], the result in the data set on Trypanosoma cruzi [6], in the data set with Trypanosoma cruzi [12] and with Trypanosoma cruzi [9] was Active. The Activity with Trypanosoma cruzi [10] is recorded as above 99%; with Trypanosoma cruzi [11], above 99%; with Mus musculus, “Non-toxic”. The IC50 in the data set on Trypanosoma cruzi [2] came out at 10.6 µM. For the same molecule, in data set [3], the “Ratio CC50/IC50” value is above 9.4. In data set [4], the half-maximal cytotoxic concentration (CC50) at 72 h was above 100 µM.

For the molecule `CCC1S/C(=N/N=C(\C)c2ccc(Cl)c(Cl)c2)NC1=O` (centres undefined), the inhibition in data set [1] amounted to 49%. Moreover, in the data set with Trypanosoma cruzi [2], the IC50 is above 50 µM. Further, the CC50 at 72 h in data set [4] came out at 76.7 µM.

In turn, `C/C(=N\N=C1\SC(C(C)C)C(=O)N1C)c1ccc(Cl)c(Cl)c1` (centres undefined) showed an inhibition in data set [1] of 38%. In addition, the half-maximal inhibitory concentration (IC50) in the data set on Trypanosoma cruzi [2] was above 50 µM. In data set [4], the cytotoxic concentration (CC50) at 72 h is above 100 µM.

In turn, `O=C(N[C@@H](Cn1ccnc1)c1ccc(Cl)cc1Cl)c1ccc(-c2nnc(-c3ccccc3)o2)cc1` returned an Activity in the data set with Leishmania of 60%.

Consider `C/C(=N\N=C1\SCC(=O)N1C)c1ccc(Cl)c(Cl)c1`, for which the inhibition in [1] was 0%. Besides, the concentration for half-maximal inhibition (IC50) in the data set on Trypanosoma cruzi [2] was above 50 µM. In [4], the CC50 at 72 h was above 100 µM.

Turning to `O=C(N[C@@H](Cn1ccnc1)c1ccc(-c2ccc(F)cc2)cc1F)c1ccc(-c2nnc(-c3ccccc3)o2)cc1`, the Activity with Trypanosoma cruzi [13] came out at 100%; in the data set on Leishmania, 89%.

The record behind these values is ChEMBL document CHEMBL3627689, “Structural design, synthesis and pharmacological evaluation of 4-thiazolidinones against Trypanosoma cruzi” (Bioorg Med Chem, 2015).
